# Experimental data gathered from unrelated publications.
# Lines come from different studies, so protocols differ.
# USP28: Ubiquitin carboxyl-terminal hydrolase 28 (USP28, Homo sapiens, UniProt Q96RU2)
# sapA: sapA (Haemophilus influenzae, UniProt Q4QL73)
SMILES,target,assay,measurement,value
CC[C@H](C)[C@H](NC(C)=O)C(=O)N[C@@H](CCC(=O)O)C(=O)N[C@H](C(=O)N[C@H](C=O)CC(=O)O)[C@@H](C)O,"Caspase-1 (CASP1, Homo sapiens, UniProt P29466)","enzyme activity, inhibitor",IC50,27.5 nM
CNC(=O)c1ccc(-c2cnn3ccc(C(=O)N(C)c4ccc(Cl)c(C(=O)OC)c4)cc23)cc1,"TGF-beta receptor type-1 (TGFBR1, Homo sapiens, UniProt P36897)","enzyme activity, inhibitor",IC50,> 30000 nM
CCC(C(=O)Nc1cc(NC2CCNC2)ccc1C)n1cc(Br)cc2nc(SCc3ccc(F)cc3)nc1-2 (stereo not drawn),USP28,"enzyme activity, inhibitor",IC50,> 100000 nM
C[C@@H](O)[C@H](NC(=O)CNC(=O)[C@H](Cc1ccc(O)cc1)NC(=O)[C@H](CCCNC(=N)N)NC(=O)[C@@H](N)CO)C(=O)O,sapA,binding,Kd,31 nM
CCC(C(=O)Nc1cc(NC2CCNCC2)ccc1C)n1cc(Cl)cc2nc(SCc3ccc(F)cc3)nc1-2 (stereo not drawn),"Ubiquitin carboxyl-terminal hydrolase 7 (USP7, Homo sapiens, UniProt Q93009)","enzyme activity, inhibitor",IC50,> 100000 nM
NCCCC[C@H](NC(=O)[C@@H]1CCCN1)C(=O)N[C@@H](CO)C(=O)N[C@@H](CCC(=O)O)C(=O)N[C@@H](CCC(N)=O)C(=O)O,sapA,binding,Kd,28 nM
CCC(C(=O)Nc1cc(NC2COC2)ccc1C)n1cc(Br)cc2nc(SCc3ccc(F)cc3)nc1-2 (stereo not drawn),USP28,"enzyme activity, inhibitor",IC50,> 100000 nM
COC(=O)c1cc(N(C)C(=O)c2ccn3ncc(-c4ccc(C(=O)O)cc4)c3c2)ccc1Cl,"Hepatocyte growth factor receptor (MET, Homo sapiens, UniProt P08581)","enzyme activity, inhibitor",IC50,> 30000 nM
C[C@@H](O)[C@H](NC(=O)CNC(=O)[C@H](Cc1ccc(O)cc1)NC(=O)[C@H](CO)NC(=O)[C@@H](N)CCCNC(=N)N)C(=O)O,sapA,binding,Kd,139 nM
